Compound activity: PubChem BioAssay, Johns Hopkins Ion Channel Center
Most compounds without a hit are left out; they make up all but 2.3% or so of the library.
TRPC4 block: blocks the mouse TRPC4 cation channel | Q9QUQ5 | HEK293 TRPC4beta/mu-opioid, DAMGO-evoked Fluo4 calcium flux; stronger effect = lower value | B-score at 10 µM | 0.39% of 300,000 active | AID 2247;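 active = B-score over 3 SD under the library average, no early fluorescence shift, positive overall ratio signal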
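Material: HEK293 cells with stable TRPC4beta plus mu-opioid receptor expression; probe or stimulus: DAMGO in two steps, submaximal then maximal; technique: Fluo4 calcium fluorescence by kinetic imaging, 5 s 1 Hz baseline; measure: integrated fluorescence ratio relative to baseline, converted to per-well B score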
TRPC4 PAM: TRPC4 (mouse) allosteric potentiation; Q9QUQ5; B-score at 10 µM; 0.42% of 310,000 active; HEK293 TRPC4beta/mu-opioid, DAMGO EC20, Fluo-4 Ca2+ flux; stronger effect = higher value;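 active = B-score of calcium response area above 5 SD of library B-scores, with initial fluorescence ratio within 5 SD of library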;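 note: B-score of integrated fluorescence ratio over time as area under calcium response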
TRPC6 activator: activators of mouse TRPC6 channel. HEK293-TRPC6 membrane potential dye fluorescence; stronger effect = higher value. B-score at 10 µM. AID 2550. 0.13% of 310,000 active. Q61143;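 active = B-score of the integrated fluorescence ratio above library mean plus 3 SD, and starting fluorescence ratio within library mean plus 5 SD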;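 note: higher score means more depolarization so channel activation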
TRPC4 agonist: opens the mouse TRPC4 cation channel | Q9QUQ5 | HEK293 TRPC4beta/mu-opioid, Fluo4 calcium fluorescence; stronger effect = higher value | B-score at 10 µM | 0.49% of 310,000 active | AID 2237;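 active = B-score above 5 SD of library B-scores, and initial fluorescence ratio not above library mean plus 5 SD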;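 note: positive B-score marks a calcium rise read as TRPC4 activation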
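Assay system: HEK293 stable line with TRPC4beta plus mu-opioid receptor; schedule: 45 min room-temperature Fluo4 loading, 110 s read; technique: kinetic Fluo4 calcium fluorescence; evaluation: integrated baseline-normalised fluorescence ratio, converted to per-well B score; controls: buffer (low) and maximal DAMGO (high)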
TRPC6 inh: inhibitors of mouse TRPC6 channel. 1.1% of 310,000 active. HEK293-TRPC6, membrane potential dye, ACh-evoked depolarization; stronger effect = lower value. Q61143. B-score at 10 µM. AID 2553;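 active = B-score under library mean minus 3 SD, initial fluorescence not abnormally high, positive integrated signal ratio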;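 note: B-score derived from integrated fluorescence ratio over the kinetic read; more negative B-score means stronger inhibition of depolarization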
TRPC4 spec 2: mouse TRPC4 off-target activity of TRPC6 inhibitors, second screen. shares compounds with TRPC6 inh. HEK293 TRPC4/MOR, membrane potential dye fluorescence; channel activated by saturating DAMGO dose. inhibition, % at 10 µM. 42% of 920 active. AID 2776;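 active = compounds whose fluorescence signal differed from control wells by over 3 SD, either direction, in both duplicate plates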
TRPC4 spec: mouse TRPC4 off-target activity of TRPC6 inhibitors; shares compounds with TRPC6 inh; HEK293 TRPC4/mu-opioid, membrane potential fluorescence; activity change, negative = inhibition, % at 10 µM; 61% of 920 active; AID 2777;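 active = rise or fall in signal beyond 3 SD of buffer-only wells in both replicate plates, either sign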;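 note: integrated kinetic ratio of fluorescence range over baseline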
HEK293 MPD ctr 2-1: second check of TRPC6 inhibitor effects in parental HEK293 cells. AID 2779. signal change vs control, % at 10 µM. parental HEK293 membrane potential dye fluorescence; maximal acetylcholine challenge after compound addition. 31% of 920 active. shares compounds with TRPC6 inh;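 active = membrane potential signal moving either way by over 3 SD of the maximum-effect control, in both duplicate plates, meaning non-specific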
HEK293 MPD ctr-1: checks TRPC6 inhibitor effects in parental HEK293 cells; shares compounds with TRPC6 inh; parental HEK293 membrane potential dye fluorescence; membrane potential signal change, % at 10 µM; 60% of 920 active; AID 2780;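 active = membrane potential signal shifting up or down by more than 3 SD of buffer-only wells, on both duplicate plates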
HEK293 MPD ctr-2: counter-screen for TRPC6 modulators: effect in parental HEK293 cells; membrane potential dye fluorescence; AID 488924; 51% of 2,400 active; membrane potential signal change, % at 10 µM; shares compounds with TRPC6 inh;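 active = membrane potential signal moves up or down beyond 5 SD from buffer-only wells, on both duplicate plates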
HEK293 MPD ctr 2-2: second counter-screen for TRPC6 modulators: effect in parental HEK293 cells; 14% of 2,400 active; membrane potential dye fluorescence; after compound, maximal acetylcholine stimulation; AID 488926; inhibition, % at 10 µM; shares compounds with TRPC6 inh;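 active = membrane potential signal drops by more than 5 SD from the mean control signal, in both duplicate plates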;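 note: plate controls were acetylcholine ECmax control wells for no effect and buffer only wells for full effect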
TRPC4 ctr mod: tests whether TRPC6 modulators also affect mouse TRPC4; percent change from control (negative = decrease, positive = increase), % at 10 µM; HEK293 TRPC4/mu-opioid, membrane potential fluorescence; 69% of 2,400 active; AID 488927; shares compounds with TRPC6 inh;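 active = membrane potential signal moved up or down beyond 5 SD of buffer control wells, in both duplicate plates, actives on both sides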;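 note: plate controls were assay buffer wells for no effect and DAMGO maximal-effect wells for full effect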
TRPC4 ctr inh 2: second selectivity test of TRPC6 modulators against mouse TRPC4. HEK293 TRPC4/mu-opioid, membrane potential dye fluorescence; stimulated with maximal-effect DAMGO. shares compounds with TRPC6 inh. AID 488928. inhibition, % at 10 µM. 55% of 2,400 active;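 active = drop in membrane potential signal beyond 5 SD of the control wells in both duplicate plates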;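 note: TRPC4 counter screen for TRPC6 hits run under conditions tuned for TRPC6 not TRPC4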
TRPC6 inh conf: mouse TRPC6 inhibitor confirmation; HEK293-TRPC6, membrane potential dye, ACh-evoked depolarization; shares compounds with TRPC6 inh; AID 488960; inhibition, % at 10 µM; 43% of 3,300 active;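 active = fluorescence ratio falls more than 5 SD below the full-stimulation control mean, in both duplicate runs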;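 note: integrated fluorescence ratio of peak minus minimum over baseline after agonist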
TRPC6 act conf: mouse TRPC6 activator confirmation | HEK293-TRPC6 membrane potential dye fluorescence, FDSS | activation, % at 10 µM | shares compounds with TRPC6 inh | 11% of 2,800 active | AID 488961;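 active = ratio signal rise beyond 5 SD above unstimulated control wells' mean, seen in both duplicate runs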;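 note: plate controls were buffer EC0 wells for no effect and acetylcholine ECmax response for full effect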
* = called active by the depositor; i = inactive; / = no result shown.

SMILES | TRPC4 block | TRPC4 PAM | TRPC6 activator | TRPC4 agonist | TRPC6 inh | HEK293 MPD ctr-2 | HEK293 MPD ctr 2-2 | TRPC4 ctr mod | TRPC4 ctr inh 2 | TRPC6 inh conf | TRPC6 act conf | others
CCN(CC)CCCOC(=O)C1(c2ccccc2)CCCC1 | i | i | i | i | -9.1* | / | / | / | / | 60%* | / | TRPC4 spec 2=i;TRPC4 spec=12%*;HEK293 MPD ctr 2-1=12%*;HEK293 MPD ctr-1=12%*
Cc1nnsc1C(=O)N/N=C/c1ccc2ccccc2c1O | i | i | i | i | -7.6* | / | / | / | / | i | / | TRPC4 spec 2=i;TRPC4 spec=27%*;HEK293 MPD ctr 2-1=-47%*;HEK293 MPD ctr-1=19%*
COc1ccc(N2C(=O)CSC2c2ccc3c(c2)OCO3)cc1 (stereo unspecified) | i | i | i | i | -7.5* | / | / | / | / | i | i | TRPC4 spec 2=i;TRPC4 spec=i;HEK293 MPD ctr 2-1=i;HEK293 MPD ctr-1=i
COc1ccc(/C=N/NC(=O)CNC(=O)c2ccncc2)cc1OC | i | i | i | i | i | / | / | / | / | / | /
CN1CCN(CCCNC(=O)c2ccc3c(c2)N(Cc2ccccc2)CCS3)CC1 | i | i | i | i | -7.9* | / | / | / | / | i | i | TRPC4 spec 2=62%*;TRPC4 spec=i;HEK293 MPD ctr 2-1=i;HEK293 MPD ctr-1=i
O=C(c1cc2ccccc2oc1=O)N1CCN(S(=O)(=O)c2ccccc2)CC1 | i | i | i | i | i | / | / | / | / | / | /
Cc1[nH]c2ccccc2c1C(=O)C(C)OC(=O)c1ccccc1NCCO (stereo unspecified) | i | i | i | i | i | / | / | / | / | / | /
CCN(CC)c1ccc(S(=O)(=O)N(CC)CC)cc1NC(=O)C1CCCC1 | i | i | 21* | i | -14* | 182%* | i | 34%* | 36%* | 116%* | 162%*
O=C(NCc1ccc(F)cc1)C(c1cccnc1)N(C(=O)c1csnn1)c1ccccc1 (stereo unspecified) | i | i | i | i | i | / | / | / | / | / | /
Cc1ccc2nc(C)c3c(c2c1)N(c1ccc(F)cc1)CC3 | -6* | i | i | i | -9.6* | / | / | / | / | 105%* | i | TRPC4 spec 2=34%*;TRPC4 spec=i;HEK293 MPD ctr 2-1=27%*;HEK293 MPD ctr-1=-194%*
Cc1ccccc1C(OCCN(C)C)c1ccccc1 (stereo unspecified) | i | i | i | i | -5* | 193%* | i | 32%* | i | 58%* | /
O=C(NNC(=O)c1ccccc1F)c1cccc(-n2cccc2)c1 | i | i | i | i | i | / | / | / | / | / | /
Cc1cccc(OCc2nnc(SCc3cc(=O)n4cc(Br)ccc4n3)o2)c1 | i | i | i | i | -8* | / | / | / | / | i | i | TRPC4 spec 2=i;TRPC4 spec=0.1%*;HEK293 MPD ctr 2-1=i;HEK293 MPD ctr-1=0.6%*
COc1ccccc1NC(=O)Cc1ccc(-c2ccccc2)cc1 | i | i | i | i | i | / | / | / | / | / | /
